Assay results published in ChEMBL document CHEMBL5303300, “EUbOPEN Chemogenomics Library - Multiplex” (2023).
“And” between values parts separate entries of the source, which are not always exact repeats. Equal entries are not always repeated.

Legend:
Type in all cases: toxicity, cell-based
Fibroblast = assay: Multiplex assay against human fibroblast; settings: number of replicates 2
In short: (§1)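 Values for tubulin, mitochondrial-mass and membrane-permeability phenotypes are per cents of cells with healthy nuclei. These cells were identified by CellPathfinder machine-learning gating of live cells that had been stained at seeding with Hoechst33342, BioTracker Green Microtubule Cytoskeleton Dye, MitoTracker Red and Annexin V Alexa Fluor 680 and imaged on a CQ1 microscope at 37°C and 5% CO2 after compound addition. The gating first set Hoechst high-intensity objects apart from normal cells, then split normal cells into healthy, pyknosed or fragmented nuclei, and pyknosed cells into mitotic or apoptotic.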

U2OS = assay: Multiplex assay against U2OS; settings: human, number of replicates 2; in short: as §1
HEK-293T = assay: Multiplex assay against HEK293T; settings: human, number of replicates 2; in short: as §1
[1] = 12 h, 1 µM, compound concentration 1 uM
[2] = 12 h, 10 µM, compound concentration 10 uM
[3] = 24 h, 1 µM, compound concentration 1 uM
[4] = 24 h, 10 µM, compound concentration 10 uM
[5] = 48 h, 1 µM, compound concentration 1 uM
[6] = 48 h, 10 µM, compound concentration 10 uM

## COC(=O)c1ccc2c(c1)NC(=O)/C2=C(\Nc1ccc(-c2nccn2C)cc1)c1ccccc1
Fibroblast; [1]
  Population Apoptotic (%): 35% and 43%
  Population Fragmented Nuclei (%): 10% and 29%
  Population Healthy Nuclei (%): 72% and 51%
  Population Hoechst High Intensity Objects (%): 0%
  Population Membrane Permeable-Phenotype (%): 2% and 1%
  Population Mitochondria Different-Phenotype (%): 1% and 3%
  Population Mitotic Cells (%): 64% and 56%
  Population Normal (%): 99%
  Population Pyknosed Nuclei (%): 17% and 19%
  Population Tubulin-Different-Phenotype (%): 7% and 9%
  Total Cell Count: 195 and 242
Fibroblast; [2]
  Population Apoptotic (%): 50% and 45%
  Population Fragmented Nuclei (%): 21% and 17%
  Population Healthy Nuclei (%): 59% and 62%
  Population Hoechst High Intensity Objects (%): 0%
  Population Membrane Permeable-Phenotype (%): 13% and 9%
  Population Mitochondria Different-Phenotype (%): 2%
  Population Mitotic Cells (%): 50% and 54%
  Population Normal (%): 100% and 99%
  Population Pyknosed Nuclei (%): 18% and 19%
  Population Tubulin-Different-Phenotype (%): 67% and 56%
  Total Cell Count: 317 and 270
Fibroblast; [3]
  Population Apoptotic (%): 64% and 60%
  Population Healthy Nuclei (%): 74% and 53%
  Population Hoechst High Intensity Objects (%): 0%
  Population Membrane Permeable-Phenotype (%): 3%
  Population Mitochondria Different-Phenotype (%): 0%
  Population Mitotic Cells (%): 35% and 39%
  Population Normal (%): 99%
  Population Pyknosed Nuclei (%): 15% and 14%
  Population Tubulin-Different-Phenotype (%): 11% and 8%
  Total Cell Count: 180 and 255
Fibroblast; [4]
  Population Apoptotic (%): 70% and 67%
  Population Fragmented Nuclei (%): 24%
  Population Healthy Nuclei (%): 59% and 54%
  Population Hoechst High Intensity Objects (%): 0%
  Population Membrane Permeable-Phenotype (%): 5% and 6%
  Population Mitochondria Different-Phenotype (%): 8% and 6%
  Population Mitotic Cells (%): 29% and 32%
  Population Normal (%): 99%
  Population Pyknosed Nuclei (%): 16% and 21%
  Population Tubulin-Different-Phenotype (%): 60% and 43%
  Total Cell Count: 317 and 264
Fibroblast; [5]
  Population Apoptotic (%): 48% and 73%
  Population Healthy Nuclei (%): 69% and 56%
  Population Hoechst High Intensity Objects (%): 0%
  Population Membrane Permeable-Phenotype (%): 1% and 3%
  Population Mitochondria Different-Phenotype (%): 0%
  Population Mitotic Cells (%): 51% and 26%
  Population Normal (%): 100% and 99%
  Population Pyknosed Nuclei (%): 20% and 9%
  Population Tubulin-Different-Phenotype (%): 3% and 8%
  Total Cell Count: 182 and 256
Fibroblast; [6]
  Population Apoptotic (%): 84% and 86%
  Population Fragmented Nuclei (%): 22% and 26%
  Population Healthy Nuclei (%): 62% and 56%
  Population Hoechst High Intensity Objects (%): 0% and 1%
  Population Membrane Permeable-Phenotype (%): 5% and 6%
  Population Mitochondria Different-Phenotype (%): 5% and 9%
  Population Mitotic Cells (%): 15% and 13%
  Population Normal (%): 100% and 98%
  Population Pyknosed Nuclei (%): 14% and 17%
  Population Tubulin-Different-Phenotype (%): 45% and 38%
  Total Cell Count: 302 and 261
U2OS; [1]
  Population Healthy Nuclei (%): 70% and 88%
  Population Hoechst High Intensity Objects (%): 0%
  Population Membrane Permeable-Phenotype (%): 12% and 2%
  Population Mitochondria Different-Phenotype (%): 4% and 0%
  Population Mitotic Cells (%): 100% and 64%
  Population Normal (%): 100%
  Population Pyknosed Nuclei (%): 2% and 8%
  Population Tubulin-Different-Phenotype (%): 54% and 83%
U2OS; [2]
  Population Apoptotic (%): 50% and 68%
  Population Healthy Nuclei (%): 43% and 77%
  Population Hoechst High Intensity Objects (%): 0%
  Population Membrane Permeable-Phenotype (%): 25% and 15%
  Population Mitochondria Different-Phenotype (%): 7% and 20%
  Population Mitotic Cells (%): 50% and 31%
  Population Normal (%): 100%
  Population Pyknosed Nuclei (%): 16% and 15%
  Population Tubulin-Different-Phenotype (%): 55% and 43%
  Total Cell Count: 62 and 186
U2OS; [3]
  Population Apoptotic (%): 84% and 57%
  Population Healthy Nuclei (%): 91% and 65%
  Population Hoechst High Intensity Objects (%): 0%
  Population Membrane Permeable-Phenotype (%): 2% and 11%
  Population Mitochondria Different-Phenotype (%): 0% and 5%
  Population Mitotic Cells (%): 15% and 42%
  Population Normal (%): 100%
  Population Pyknosed Nuclei (%): 5% and 13%
  Population Tubulin-Different-Phenotype (%): 79% and 44%
U2OS; [4]
  Population Apoptotic (%): 58% and 68%
  Population Healthy Nuclei (%): 42% and 74%
  Population Hoechst High Intensity Objects (%): 0%
  Population Membrane Permeable-Phenotype (%): 22% and 10%
  Population Mitochondria Different-Phenotype (%): 27% and 31%
  Population Mitotic Cells (%): 41% and 31%
  Population Normal (%): 100%
  Population Pyknosed Nuclei (%): 23% and 20%
  Population Tubulin-Different-Phenotype (%): 50% and 52%
U2OS; [5]
  Population Apoptotic (%): 50% and 62%
  Population Healthy Nuclei (%): 71% and 90%
  Population Hoechst High Intensity Objects (%): 0%
  Population Membrane Permeable-Phenotype (%): 5% and 2%
  Population Mitochondria Different-Phenotype (%): 3% and 0%
  Population Mitotic Cells (%): 50% and 37%
  Population Normal (%): 100%
  Population Pyknosed Nuclei (%): 9% and 5%
  Population Tubulin-Different-Phenotype (%): 58% and 86%
U2OS; [6]
  Population Apoptotic (%): 93% and 88%
  Population Healthy Nuclei (%): 40% and 72%
  Population Hoechst High Intensity Objects (%): 3% and 0%
  Population Membrane Permeable-Phenotype (%): 27% and 11%
  Population Mitochondria Different-Phenotype (%): 40% and 21%
  Population Mitotic Cells (%): 6% and 11%
  Population Normal (%): 96% and 99%
  Population Pyknosed Nuclei (%): 27% and 21%
  Population Tubulin-Different-Phenotype (%): 59% and 40%
HEK-293T; [1]
  Population Apoptotic (%): 50% and 35%
  Population Fragmented Nuclei (%): 3% and 2%
  Population Healthy Nuclei (%): 86%
  Population Hoechst High Intensity Objects (%): 4%
  Population Membrane Permeable-Phenotype (%): 4% and 3%
  Population Mitochondria Different-Phenotype (%): 20% and 17%
  Population Mitotic Cells (%): 49% and 64%
  Population Normal (%): 95%
  Population Pyknosed Nuclei (%): 10% and 11%
  Population Tubulin-Different-Phenotype (%): 52% and 51%
  Total Cell Count: 677 and 686
HEK-293T; [2]
  Population Apoptotic (%): 53% and 62%
  Population Fragmented Nuclei (%): 2% and 4%
  Population Healthy Nuclei (%): 83% and 81%
  Population Hoechst High Intensity Objects (%): 10% and 11%
  Population Membrane Permeable-Phenotype (%): 6% and 5%
  Population Mitochondria Different-Phenotype (%): 37% and 38%
  Population Mitotic Cells (%): 46% and 37%
  Population Normal (%): 89% and 88%
  Population Pyknosed Nuclei (%): 13% and 14%
  Population Tubulin-Different-Phenotype (%): 88% and 93%
  Total Cell Count: 504 and 530
HEK-293T; [3]
  Population Apoptotic (%): 30% and 31%
  Population Fragmented Nuclei (%): 5% and 3%
  Population Healthy Nuclei (%): 87% and 88%
  Population Hoechst High Intensity Objects (%): 6% and 7%
  Population Membrane Permeable-Phenotype (%): 4% and 1%
  Population Mitochondria Different-Phenotype (%): 8% and 5%
  Population Mitotic Cells (%): 69% and 68%
  Population Normal (%): 93% and 92%
  Population Pyknosed Nuclei (%): 6% and 8%
  Population Tubulin-Different-Phenotype (%): 35% and 36%
  Total Cell Count: 1123 and 936
HEK-293T; [4]
  Population Apoptotic (%): 55% and 74%
  Population Fragmented Nuclei (%): 6% and 5%
  Population Healthy Nuclei (%): 79% and 80%
  Population Hoechst High Intensity Objects (%): 9% and 11%
  Population Membrane Permeable-Phenotype (%): 3% and 4%
  Population Mitochondria Different-Phenotype (%): 27% and 38%
  Population Mitotic Cells (%): 44% and 25%
  Population Normal (%): 90% and 88%
  Population Pyknosed Nuclei (%): 13% and 14%
  Population Tubulin-Different-Phenotype (%): 81% and 89%
  Total Cell Count: 660 and 604
HEK-293T; [5]
  Population Apoptotic (%): 28% and 24%
  Population Fragmented Nuclei (%): 12% and 9%
  Population Healthy Nuclei (%): 84% and 87%
  Population Hoechst High Intensity Objects (%): 9%
  Population Membrane Permeable-Phenotype (%): 4% and 3%
  Population Mitochondria Different-Phenotype (%): 0% and 1%
  Population Mitotic Cells (%): 72% and 75%
  Population Normal (%): 90%
  Population Pyknosed Nuclei (%): 2% and 3%
  Population Tubulin-Different-Phenotype (%): 12% and 19%
  Total Cell Count: 2887 and 2005
HEK-293T; [6]
  Population Apoptotic (%): 46% and 56%
  Population Fragmented Nuclei (%): 11% and 8%
  Population Healthy Nuclei (%): 83% and 85%
  Population Hoechst High Intensity Objects (%): 11%
  Population Membrane Permeable-Phenotype (%): 5% and 4%
  Population Mitochondria Different-Phenotype (%): 10% and 22%
  Population Mitotic Cells (%): 53% and 43%
  Population Normal (%): 88%
  Population Pyknosed Nuclei (%): 5% and 6%
  Population Tubulin-Different-Phenotype (%): 64% and 85%
  Total Cell Count: 1119 and 790
